Reference: ChEMBL document CHEMBL1909510, “Synthesis and evaluation of cytotoxic effects of hanultarin and its derivatives” (Bioorg Med Chem Lett, 2011)
Active and inactive are the calls of the source. The rule behind the calls is not given here.

Columns and labels:
Format in all cases: functional, cell-based
HCT-15 = test: Cytotoxicity against human HCT15 cells after 48 hrs by sulforhodamine B assay; conditions: HCT-15, 48 h
Method in brief: (§1)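 SRB assay, done in triplicate on each cell line across 1.56–50 µg/mL; IC50 determined per cell line. Lines are A549 (human lung cancer), B16F10 (mouse melanoma), HCT-15 (human colon), SKOV3 (human ovary) and SKMel2 (human skin).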

A549 [1] = test: Induction of microtubule disruption in human A549 cells at IC50 after 48 hrs by immunocytochemical analysis
SK-MEL-2 = test: Cytotoxicity against human SK-MEL-2 cells after 48 hrs by sulforhodamine B assay; conditions: SK-MEL-2, 48 h; method in brief: as §1
SK-OV-3 = test: Cytotoxicity against human SKOV3 cells after 48 hrs by sulforhodamine B assay; conditions: SK-OV-3, 48 h; method in brief: as §1
A549 [2] = test: Induction of nucleus disruption in human A549 cells at IC50 after 48 hrs by immunocytochemical analysis
A549 [3] = test: Induction of actin disruption in human A549 cells at IC50 after 48 hrs by immunocytochemical analysis
B16-F10 = test: Cytotoxicity against mouse B16F10 cells after 48 hrs by sulforhodamine B assay; conditions: B16-F10, 48 h; method in brief: as §1
A549 [4] = test: Cytotoxicity against human A549 cells after 48 hrs by sulforhodamine B assay; conditions: A549, 48 h; method in brief: as §1

SMILES | IC50 (HCT-15) [µM] | Activity (A549 [1]) | IC50 (SK-MEL-2) [µM] | IC50 (SK-OV-3) [µM] | Activity (A549 [2]) | Activity (A549 [3]) | IC50 (B16-F10) [µM] | IC50 (A549 [4]) [µM]
COc1cc(CCC(=O)OC[C@H](Cc2ccc(O)c(OC)c2)[C@H](COC(=O)CCc2ccc(O)c(OC)c2)Cc2ccc(O)c(OC)c2)ccc1O (racemic) | 10 | Active | 10.3 | 35.9 | inactive | Active | 12.8 | 12.1
COc1cc(CC(=O)OC[C@H](Cc2ccc(O)c(OC)c2)[C@H](COC(=O)Cc2ccc(O)c(OC)c2)Cc2ccc(O)c(OC)c2)ccc1O (racemic) | 15.9 | Active | 14.2 | 30.8 | inactive | Active | 13.3 | 17.5
COc1cc(CC(=O)OC[C@H](Cc2ccc(O)c(OC)c2)[C@H](CO)Cc2ccc(O)c(OC)c2)ccc1O (racemic) | 52.2 |  | > 76 | > 76 |  |  | 71.8 | 65.3
COc1cc(/C=C/C(=O)OC[C@H](Cc2ccc(O)c(OC)c2)[C@H](COC(=O)/C=C/c2ccc(O)c(OC)c2)Cc2ccc(O)c(OC)c2)ccc1O (racemic) | 8.3 | Active | 8.3 | 21.7 | inactive | Active | 9.8 | 7.1
COc1cc(CCC(=O)OC[C@H](Cc2ccc(O)c(OC)c2)[C@H](CO)Cc2ccc(O)c(OC)c2)ccc1O (racemic) | 49.6 |  | 64 | > 74 |  |  | 68.4 | 65.7
COc1cc(/C=C/C(=O)OC[C@H](Cc2ccc(O)c(OC)c2)[C@H](CO)Cc2ccc(O)c(OC)c2)ccc1O (racemic) [HANULTARIN] | 29.3 | Active | 17.3 | 63.9 | inactive | Active | 21.4 | 29.5
COc1cc(C[C@@H](CO)[C@H](CO)Cc2ccc(O)c(OC)c2)ccc1O (racemic) [(+)-SECOISOLARICIRESINOL] | > 110 |  | > 110 | > 110 |  |  | > 110 | > 110
